Laboratory results from ChEMBL document CHEMBL4265954, “Discovery of potent liver-selective stearoyl-CoA desaturase-1 (SCD1) inhibitors, thiazole-4-acetic acid derivatives, for the treatment of diabetes, hepatic steatosis, and obesity” (Eur J Med Chem, 2018).

How the values were obtained:
Stearoyl-CoA desaturase = target: T1, Stearoyl-CoA desaturase (Homo sapiens, UniProt O00767); test: Inhibition of recombinant human SCD1 expressed in baculovirus expression system assessed as reduction in [3H]H2O production using stearoyl [9,10-3H]CoA as substrate in presence of NADH incubated for 30 mins by scintillation counting method
T1 sequence (O00767 whole entry): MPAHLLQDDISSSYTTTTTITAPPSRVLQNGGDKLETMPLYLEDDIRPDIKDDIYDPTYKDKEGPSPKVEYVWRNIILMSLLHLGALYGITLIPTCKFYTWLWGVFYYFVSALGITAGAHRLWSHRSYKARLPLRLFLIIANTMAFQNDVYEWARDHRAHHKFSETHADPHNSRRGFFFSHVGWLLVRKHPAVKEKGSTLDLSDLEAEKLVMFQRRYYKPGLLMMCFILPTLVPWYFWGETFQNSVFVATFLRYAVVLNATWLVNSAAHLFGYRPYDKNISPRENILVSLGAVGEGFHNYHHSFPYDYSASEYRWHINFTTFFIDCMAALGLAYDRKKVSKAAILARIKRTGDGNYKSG
Outline: (§1)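 Desaturation of [9,10-3H]stearoyl-CoA measured as released [3H]H2O. Water was separated from charcoal-adsorbed substrate by filtration and counted by scintillation. Remaining activity = (compound − background)/(control − background). DMSO wells served as control and pre-stopped wells as background. IC50 was interpolated from the two points bracketing 50%.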

Mus musculus [1] = test: Ex vivo inhibition of SCD1 in C57BL/6J mouse liver assessed as residual activity at 1 mg/kg, po treated for 6 hrs followed by incubation with [14C]stearoyl-CoA substrate for 10 mins by TLC assay relative to control; type: functional
Outline: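 Male 6-week-old C57BL/6J mice dosed orally as a suspension in 0.5% methylcellulose. Liver or eyelid was taken 6 or 24 h later and homogenized in 100 mM Tris-HCl pH 7.4 with 0.25 M sucrose. S9 was obtained at 10,000 × g, 4 °C. S9 was incubated with [14C]stearoyl-CoA, NADH, MgCl2 and cytochrome b5 at room temperature, 10 min for liver and 30 min for eyelid. Lipids were saponified and run on AgNO3 TLC to quantify stearate and oleate. Result is % of vehicle control.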

Acyl-CoA desaturase 1 = target: T2, Acyl-CoA desaturase 1 (Rattus norvegicus, UniProt P07308); test: Inhibition of rat liver microsome SCD assessed as reduction in [3H]H2O production using stearoyl [9,10-3H]CoA as substrate in presence of NADH incubated for 30 mins by scintillation counting method; type: microsomes; outline: as §1
T2 sequence (P07308 whole entry): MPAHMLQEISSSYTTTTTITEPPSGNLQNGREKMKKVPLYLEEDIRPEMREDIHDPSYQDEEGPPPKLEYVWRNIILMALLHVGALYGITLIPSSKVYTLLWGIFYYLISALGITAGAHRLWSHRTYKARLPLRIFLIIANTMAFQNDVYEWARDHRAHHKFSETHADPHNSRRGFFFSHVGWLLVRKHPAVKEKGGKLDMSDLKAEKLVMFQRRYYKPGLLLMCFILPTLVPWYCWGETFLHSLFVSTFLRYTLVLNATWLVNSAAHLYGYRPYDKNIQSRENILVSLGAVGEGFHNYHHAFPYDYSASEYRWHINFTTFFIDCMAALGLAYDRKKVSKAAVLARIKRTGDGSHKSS

Cytochrome P450 3A4 = Cytochrome P450 3A4 (Homo sapiens, UniProt P08684); test: Inhibition of CYP3A4 (unknown origin); type: ADME
Cytochrome P450 3A4, sequence (P08684 whole entry): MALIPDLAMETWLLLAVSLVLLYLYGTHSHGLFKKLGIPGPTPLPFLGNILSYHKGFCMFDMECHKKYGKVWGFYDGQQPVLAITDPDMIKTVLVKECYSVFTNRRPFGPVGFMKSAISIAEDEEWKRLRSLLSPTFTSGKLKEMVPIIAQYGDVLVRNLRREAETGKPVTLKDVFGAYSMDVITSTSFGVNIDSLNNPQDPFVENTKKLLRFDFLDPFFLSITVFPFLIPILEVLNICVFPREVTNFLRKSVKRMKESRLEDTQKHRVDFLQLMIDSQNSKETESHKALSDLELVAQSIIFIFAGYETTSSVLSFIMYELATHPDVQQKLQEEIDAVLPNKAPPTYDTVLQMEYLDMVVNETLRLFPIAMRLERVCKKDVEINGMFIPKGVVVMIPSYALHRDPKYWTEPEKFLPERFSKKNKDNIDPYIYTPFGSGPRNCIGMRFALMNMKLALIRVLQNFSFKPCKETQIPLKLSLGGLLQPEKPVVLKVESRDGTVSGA

[2] = Cmax in Sprague-Dawley rat at 10 mg/kg, po; type: ADME, organism-based; set-up: dose 10 mg/kg, route oral; details: in vivo
Outline: (§2)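 Two male Sprague-Dawley rats per route, 10 mg/kg po and 1 mg/kg iv. Cmax, tmax, terminal-phase half-life and AUC0-inf were taken from plasma concentration–time curves. Bioavailability was derived from the po and iv data.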

[3] = Apparent terminal half life in Sprague-Dawley rat at 10 mg/kg, po; type: ADME, organism-based; details: in vivo, read-out: betat1/2(app) (converted); outline: as §2
[4] = Cmax in C57BL/6J mouse at 10 mg/kg, po; type: ADME, organism-based; set-up: dose 10 mg/kg, route oral; details: in vivo
Outline: (§3)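 Two male C57BL/6J mice per route, 10 mg/kg po and 1 mg/kg iv. Plasma concentration–time profiles gave Cmax, tmax, terminal half-life and AUC0-inf. Bioavailability was derived from the po and iv data.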

[5] = Tmax in C57BL/6J mouse at 10 mg/kg, po; type: ADME, organism-based; details: in vivo; outline: as §3
[6] = Apparent terminal half life in C57BL/6J mouse at 10 mg/kg, po; type: ADME, organism-based; details: in vivo, read-out: betat1/2(app) (converted); outline: as §3
[7] = Total clearance in C57BL/6J mouse at 1 mg/kg, iv; type: ADME, organism-based; details: in vivo
Outline: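 Single intravenous dose of 1 mg/kg, with a parallel oral arm at 10 mg/kg, given to two male animals per species: C57BL/6J mice and Sprague Dawley rats. Total body clearance was derived from the plasma concentration–time profile of the compound.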

[8] = Metabolic stability in human liver S9 fraction after 1 hr; type: ADME, subcellular; details: read-out: Stability
Mus musculus [9] = test: Antidiabetic activity in high fat diet fed C57BL/6J mouse assessed as reduction in plasma glucose AUC (0 to 120 mins) administered orally as diet mixture for 43 days and measured on day 22 of administration after overnight fasting by OGTT method; type: functional, organism-based
Outline: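 Male? not stated. C57BL/6J mice fed high fat diet for one month, then given compound as HFD admixture (0.0040% or 0.0133%) for ~3 or 10 mg/kg/day over 43 days (10–16 weeks of age); controls on normal chow or HFD. Day 22: overnight fast, glucose load 1 g/kg; plasma glucose at 0, 0.5, 1, 2 h, AUC calculated; n=5–8, mean ± SD, Dunnett's test.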

Rattus norvegicus = test: Ex vivo inhibition of SCD1 in high sucrose diet Sprague-Dawley rat epididymal adipose tissue treated orally for 6 hrs followed by incubation with [14C]stearoyl-CoA substrate for 10 mins by TLC assay; type: organism-based; details: po
Outline: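 Sprague-Dawley rats on a high sucrose diet, given oral 1 or 10 mg/kg. Liver, epididymal adipose and eyelid were taken 6 h later and homogenized. S9 SCD activity was measured by [14C]stearoyl-CoA conversion to oleate and quantified by AgNO3 TLC imaging. Result is % remaining activity versus control, mean ± SD, n=3.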

[10] = Plasma concentration in high sucrose diet Sprague-Dawley rat at 10 mg/kg, po treated after 6 hrs; type: ADME, organism-based
Outline: (§4)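 Sprague-Dawley rats on a high sucrose diet, given a single oral 10 mg/kg dose. Plasma, liver and eyelid drug concentrations were measured 6 h later, n=3. Liver/eyelid ratio was taken from the tissue concentrations.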

[11] = Drug uptake in high sucrose diet Sprague-Dawley rat eyelid at 10 mg/kg, po treated after 6 hrs; type: ADME, organism-based; details: read-out: Drug uptake; outline: as §4
[12] = AUC in Sprague-Dawley rat at 100 mg/kg, po; type: ADME, organism-based; details: in vivo
Outline: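 Male 6-week-old SD rats, 5 per group, dosed orally once daily for 2 weeks as a suspension in 0.5% methylcellulose aqueous solution. Plasma drug levels taken 24 h after dosing on days 1, 5 and 10. Exposure figure is from this 2-week repeat-dose toxicity study.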

SMILES: CCCCc1ccccc1NCc1ccc(C(=O)Nc2nc(CC(=O)O)cs2)s1
- IC50 (Stearoyl-CoA desaturase): 8.8 nM
- Activity (Mus musculus [1]): 13%
- IC50 (Acyl-CoA desaturase 1): 6.5 nM
- IC50 (Cytochrome P450 3A4): > 50000 nM
- Cmax [2]: 8000 nM
- half-life [3]: 4.7 h
- Cmax [4]: 1700 nM
- Tmax [5]: 1 h
- half-life [6]: 5.2 h
- clearance [7]: 10.2 mL/min/kg
- remaining at 1 h [8]: 91%
- Activity (Mus musculus [9]): Dose-dependent effect
- inhibition (INH) (Rattus norvegicus): Dose-dependent effect
- concentration at 6 h [10]: 552 nM
- concentration at 6 h [11]: 160 nM
- AUC [12]: 179 µM·h
